# Assay results published in ChEMBL document CHEMBL4513216, “Probing the Open Global Health Chemical Diversity Library for Multistage-Active Starting Points for Next-Generation Antimalarials” (ACS Infect Dis, 2020).
# Experiment: Toxicity liver stage against HepG2, at 10uM
# Type: cell-based
# Design: test concentration 10 uM, cell line HepG2-A16-CD81EGFP
# Settings: human, HepG2-A16-CD81EGFP cells; read-out: INHIBITION
# How it was run: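 Uninfected HepG2-A16-CD81EGFP cells, 3 × 10^3 per well, 1536-well, plated on prespotted compound at 10 μM final, parasite-free screening media added to match infected plates; puromycin 10 μM positive, DMSO 0.5% negative; run in parallel with 48 h PbLuc assay at 37 °C, 5% CO2; viability by CellTiter-Glo luminescence, normalized to controls.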
row,SMILES,cytotoxicity at 10 µM
1,O=C(C1CCS(=O)(=O)CC1)N1C[C@@H]2CC[C@H]1CN(Cc1ccccc1)C2,-2.22%
2,Clc1ccccc1CCn1ccnc1-c1cn(C2CCNCC2)nn1,0.33%
3,CCN(CCc1ccccc1)Cn1nc(C)c2c(C)onc2c1=O,-5.18%
4,Cc1ccccc1CSCCn1nc2ccccn2c1=O,2.57%
5,Cc1nn(C)c2cnn(CC(=O)NCc3ccc4c(c3)OCO4)c12,4.45%
6,Cc1cscc1C(=O)N1CCCC1CC(=O)c1cnn(C)c1 (stereo not given),-3.4%
7,CC1c2ncc(Cn3cccn3)n2CCN1Cc1ccc(F)cc1 (stereo not given),-107%
8,CNc1cncc(C2CCCN2C(=O)Cn2ccnc2C)n1 (stereo not given),-4.31%
9,COc1c(C2CCCN2Cc2c(C)noc2C)c(C)nn1C (stereo not given),5.73%
10,O=C(NCCCn1cccn1)C1(c2ccccc2)CCOCC1,5.78%
11,CNc1cc(C)nc(-c2cc(NC)nc3[nH]ccc23)n1,-3.92%
12,CCCNC(=O)CNC(=O)c1scnc1C,8.86%
13,Cc1ncccc1CNCC1CCN(CCO)CC1,-22.5%
14,O=C(Cn1cc(I)cn1)N1CCOCC1,-10.2%
15,CCc1c(C(=O)N2CCN(C)[C@@H]3CS(=O)(=O)C[C@@H]32)[nH]c2ccccc12,-6.08%
16,O=C(Cc1cccs1)N1C[C@H]2CN(CC3CCCO3)CC[C@H]2C1 (stereo not given in full),4.96%
17,CCOCc1nc2c(c(NCc3cc(C)on3)n1)CCN(C(C)=O)CC2,2.24%
18,CCOC(C)c1noc(CN2CCN(Cc3cccnc3)CC2)n1 (stereo not given),-4.55%
19,CSCC(C)NCc1ccc2[nH]c(C)c(C)c2c1 (stereo not given),-0.369%
20,Cc1n[nH]c(C)c1C1CCCN1C(=O)c1coc(Br)c1 (stereo not given),4.23%
21,COc1ccc(C(=O)N2CCC3(CCC(=O)N(C(C)C)C3)CC2)cc1C,-3.47%
22,O=C1CC(C(=O)Nc2nnc(-c3ccccn3)[nH]2)c2ccccc2N1 (stereo not given),7.92%

row,SMILES,cytotoxicity at 10 µM
1,CN(C)CCCC(=O)N1C[C@@H]2CC[C@H]1CN(Cc1ccccc1)C2,-5.39%
2,Cn1cccc1C(=O)N1CCc2ncnc(N3CCCC3)c2CC1,-1.31%
3,COc1ccc(CCNC(=O)N2CCCC(c3nncn3C)C2)cc1 (stereo not given),-3.92%
4,CC(=O)c1cccc(NC(=O)Cn2cc(I)cn2)c1,-1.87%
5,N#Cc1ccc(CS(=O)(=O)NC(=O)c2ccc(C#N)cc2)cc1,5.47%
6,Cc1ccccc1NC(=O)N1CC[C@@H]2CN(C)S(=O)(=O)[C@@H]2CC1,4%
7,O=C(Nc1ccccc1)C1CCCN(c2cc(-n3cncn3)ncn2)C1 (stereo not given),-2.1%
8,CC(=O)Nc1cccc(CN2CCCC2C(=O)Nc2nccs2)c1 (stereo not given),6.12%
9,OC1CCCOC12CCN(CCCOc1ccccc1F)CC2 (stereo not given),3.4%
10,COCC(=O)N1CC(=O)c2sc(Nc3ccc(F)cc3F)nc2C1,-7.02%
11,CN(CCS(=O)(=O)c1cc(Cl)ccc1Cl)CC(N)=O,4.65%
12,CC(C)c1nc2n(n1)CC(NCc1nnc(C(C)C)o1)CC2 (stereo not given),-4.13%
13,NC(=O)CCCNC(=O)CCc1cc(Br)cs1,4.11%
14,Cn1cc(C#N)cc1C(=O)Nc1ccc(CN2CCOCC2)cn1,-6.68%
15,CC(C)c1nsc(N2CCC(OCCN3CCOCC3)CC2)n1,-14.2%
16,Nc1ncnc2c1ncn2[C@H]1CCN(Cc2ccsc2)CC[C@@H]1O,-4.25%
17,CC(C)CCN(C)Cc1nc2c(cnn2C)c(=O)[nH]1,-11.2%
18,Cc1nc(CNCC2CCCN2c2cccnn2)oc1C (stereo not given),-3.31%
19,Cc1nc(-c2ccc(F)cc2)nc2c1CCN(C(=O)CN(C)C)CC2,-1.65%
20,CCCn1cnnc1CNC1CSCCSC1,-7.31%
21,COCC1CN(C(=O)Nc2cc(Cl)ccc2F)CCO1 (stereo not given),10.7%
22,CCCNC(=O)Cn1c(-n2nc(C)cc2C)nc(CCC)cc1=O,8.94%

row,SMILES,cytotoxicity at 10 µM
1,CCn1ccnc1CN1CCN(CC(=O)NC(C)(C#N)C2CC2)CC1 (stereo not given),-8.24%
2,O=C1CCCN1Cc1nnc2n1CCCN(C(=O)c1ccco1)C2,8.3%
3,CN1CCN(Cc2nc3c(s2)CCCC3)[C@H]2CS(=O)(=O)C[C@H]21,2.81%
4,CCC[C@H]1CN(CCS(C)(=O)=O)C[C@@H]1NC(=O)c1cc(CC)on1,-2.42%
5,CCc1ccc(OCCn2cccn2)cc1,8.95%
6,O=C(Nc1ccccn1)c1cncc(C2CCNCC2)n1,-0.0757%
7,CC(c1ccc(Cl)cc1)N1CCN(CCCS(N)(=O)=O)CC1 (stereo not given),-1.44%
8,CS(=O)(=O)N1CC2(CCCN(CC3CC3)C2)Cc2ccccc21 (stereo not given),2.85%
9,COCC1CN(c2ncc(F)cn2)Cc2cnn(C)c21 (stereo not given),4.02%
10,Cc1ccc(CN2CC(C(=O)NCC3CC3)C3(CCOCC3)C2)s1 (stereo not given),-3.66%
11,CCc1[nH]c2c(CNC(=O)[C@@H]3CCCN3C)cc(C)cc2c1C,-3.33%
12,CC(C)(C)n1cc(C(=O)O)c(-c2ccc(F)cc2F)n1,6.92%
13,O=C(COC1CCCC1)NS(=O)(=O)c1ccc2c(c1)OCCCO2,-15.3%
14,COc1ccc(-n2ccc(C(=O)NCCN3CCCCCC3)n2)cc1,-3.84%
15,CCOc1ccc2c(c1)C=C(C(=O)NC(C)Cn1cccn1)CO2 (stereo not given),6.95%
16,CN(C)C(=O)N1CCN(C(=O)c2ccccc2)CC2(CNC(=O)C2)C1 (stereo not given),7.19%
17,CSc1nsc(SCC(=O)c2cc3c(cc2Cl)NC(=O)C3)n1,5.13%
18,Cc1cc(C(=O)N2CC[C@@H]3CN(c4ncccn4)CCO[C@@H]3C2)c(C)o1,3.52%
19,Cc1cnc(N2CC[C@H]3[C@@H]2CCC(=O)N3c2cccnc2)nc1,-0.298%
20,O=C(NCCSC1CCCC1)c1cc(C2CC2)on1,0.459%
21,COc1c(C)cnc(CN2CCOC(Cn3nc(C)nc3C)C2)c1C (stereo not given),-13.1%
22,CCN(C)c1ncnc2c1CCN(C(=O)c1cccn1C)CC2,-67.8%

row,SMILES,cytotoxicity at 10 µM
1,CCc1nnc(CN(CC)C(=O)C2CC(=O)N(C3CCCC3)C2)o1 (stereo not given),-2.57%
2,COC(C)c1noc(CN(C)c2ncc(Br)cn2)n1 (stereo not given),-1.26%
3,Cc1n[nH]c(C2CN(CC(=O)NCc3ccco3)CCO2)n1 (stereo not given),23%
4,Cc1cc(C)n(Cc2cc(C(=O)N3CCCCC3c3nccs3)n[nH]2)n1 (stereo not given),13.8%
5,CC(C)CC(=O)N1Cc2ccccc2CC1C(=O)Nc1nncs1 (stereo not given),-154%
6,CC(C)Cc1noc(CN2CCCC(Cn3cncn3)C2)n1 (stereo not given),-2.6%
7,O=C1COC2(CCN(Cc3ccco3)CC2)CN1,-1.49%
8,Cc1ncccc1Oc1ncnc(N2CCC3(CCCO3)CC2)c1C,-6.89%
9,c1ccc2c3c([nH]c2c1)C(c1nn[nH]n1)CCC3 (stereo not given),-7.23%
10,CCc1nnc2n1CCN(C(=O)c1ccc(-c3ccco3)nc1C)C2,-7.23%
11,OC(CN1CCN(CC2CCCCC2)CC1)c1ccccc1 (stereo not given),1.53%
12,CNc1cc(N2CCC(O)(CNC(=O)c3ccc(C)nc3)C2)ncn1 (stereo not given),-25.3%
13,NS(=O)(=O)N1CCc2ccc(NC(=O)Cc3ccccc3F)cc21,1.17%
14,Cc1ccc(C(=O)Nc2ccc(N3CCCC3)cn2)cc1F,47.4%
15,c1cn2c(n1)CNCC(COCC1CC1)C2 (stereo not given),17.4%
16,Cc1nc([C@H]2C[C@H]3CN(C(=O)c4ccoc4C)CC[C@@H]3O2)no1,0.369%
17,CCC(C)(CCO)NC(=O)c1ccon1 (stereo not given),4.13%
18,COC(=O)CC1CSCCN1C(=O)CCc1c(C)nn(C)c1C (stereo not given),-2.65%
19,Cc1ccc(CN2CC[C@@H](O)[C@@H]2Cc2cnn(C)c2)o1,-71%
20,Cc1cccc(OCCC(=O)N(C)CCC#N)c1C,0.666%
21,Cc1nn(C)cc1CN(C)C(=O)c1cccnc1,0.992%
22,CC(C)(C)N1CC(C(=O)N2CCN(CCn3cncn3)CC2)CC1=O (stereo not given),-5.14%

row,SMILES,cytotoxicity at 10 µM
1,CN(C)C(=O)c1cc2ncc(C(=O)NC3CCCC3)cc2n1C,-2.63%
2,COc1ccc(CNCc2ccnc(N3CCOCC3)c2)c(OC)c1,-8.92%
3,CCC(C(=O)NCc1ccccn1)N(c1cccc(C)c1)S(C)(=O)=O (stereo not given),0.383%
4,Cc1nsc2ncc(C(=O)N3CCCC3c3cnn(C)c3)cc12 (stereo not given),-1.8%
5,CC(C)(C(=O)N1CCCC(OCc2cccnc2)C1)n1cccc1 (stereo not given),-4.06%
6,CCOCC(=O)N1C[C@@H]2CC[C@H](Oc3ccccc3)[C@@H]2C1,-16.1%
7,CN(Cc1csc(-c2cccs2)n1)C(=O)CCn1ccc(=O)[nH]c1=O,4.71%
8,Cn1cnnc1C1CCN(C(=O)c2cc3c(s2)CCC3)CC1,-10%
9,CC(C)(C)c1cc(=O)n2c(n1)SCC(C(=O)NCc1ccco1)C2 (stereo not given),-15.1%
10,NCCO[C@H]1C[C@@H](O)C12CCN(Cc1c(F)cccc1F)CC2,-20%
11,C[C@]1(O)CCN(Cc2nccs2)C[C@@H]1Oc1cccc(F)c1,-0.779%
12,COCc1cn(C2CCN(CCC(C)c3ccccc3)CC2)nn1 (stereo not given),6.39%
13,CN1[C@@H](C(=O)NCC2CC2)C[C@@H]2CN(c3ncccn3)C[C@@H]21,9.85%
14,Cc1nc(COCc2nc3c(o2)CN(C(=O)c2ccc[nH]2)C3)cs1,0.657%
15,COCCOCC(=O)N1C[C@@H]2CC[C@H](Oc3ccccc3F)[C@@H]2C1,-1.96%
16,CCOCC1CN(Cc2cnn(C)c2)Cc2nn(C)cc21 (stereo not given),2.37%
17,CN(Cc1nc(C(F)(F)F)cs1)C(=O)CCc1ccccn1,23.5%
18,CC(C)n1cc(-n2cc3nc(N4CCOCC4)[nH]cc-3c2=O)cn1,4.48%
19,O=C(c1ccncc1F)N1CCc2ncnc(-c3ccncc3)c2CC1,2.75%
20,O=C(Nc1ccccn1)NC(CCCO)c1ccccc1 (stereo not given),3.72%
21,CCNC(=O)C1(Cc2cc(-c3ccccc3)no2)CCCN(C)C1 (stereo not given),5.31%
22,O=C(NCc1cc2n(n1)CCCN(Cc1ccc(CO)o1)C2)C1CCC1,5.46%
